Source: ChEMBL document CHEMBL4627411, “Novel Piperidinyl-Azetidines as Potent and Selective CCR4 Antagonists Elicit Antitumor Response as a Single Agent and in Combination with Checkpoint Inhibitors” (J Med Chem, 2020)
The source made the active and inactive calls. No cut-off for these calls is given here.

Assays:
[1] = target: Cytochrome P450 2C9 (Homo sapiens, UniProt P11712); assay: Inhibition of CYP2C9 in human liver microsomes using diclofenac sodium salt as substrate incubated for 20 mins in presence of NADPH by LC-MS/MS analysis; assay type: ADME
[2] = Oral bioavailability in dog at 2 mg/kg; assay type: ADME, organism-based, Canis lupus familiaris; conditions: in vivo
[3] = target: C-X-C chemokine receptor type 6 (Homo sapiens) (UniProt O00574); assay: Antagonist activity at human Gi/G0-coupled CXCR6 assessed as inhibition of CXCL16-induced beta arrestin2 recruitment at 500 nM preincubated for 30 mins followed by CXCL16 stimulation and measured after 90 to 180 mins by pathhunter assay
[4] = Oral bioavailability in rat at 2 mg/kg; assay type: ADME, organism-based; conditions: in vivo
Outline: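 Rat in vivo PK. Oral dose of 2 mg/kg; %F derived.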

[5] = Clearance in dog at 0.5 mg/kg, iv; assay type: ADME, organism-based, Canis lupus familiaris; conditions: in vivo
[6] = target: C-C chemokine receptor type 6 (Homo sapiens) (UniProt P51684); assay: Antagonist activity at human Gi/G0-coupled CCR6 receptor expressed in CHOK1 cells assessed as inhibition of CCL20-induced beta arrestin2 recruitment at 500 nM preincubated for 30 mins followed by CCL20 stimulation and measured after 90 to 180 mins by pathhunter assay; assay type: cell-based; conditions: CHO-K1
[7] = target: Chemerin-like receptor 1 (Homo sapiens) (UniProt Q99788); assay: Antagonist activity at human CMKLR1 expressed in CHOK1 cells assessed as inhibition of chemerin-induced beta arrestin2 recruitment at 500 nM preincubated for 30 mins followed by chemerin stimulation and measured after 90 to 180 mins by pathhunter assay; assay type: cell-based; conditions: CHO-K1
[8] = target: C-X-C chemokine receptor type 2 (Homo sapiens) (UniProt P25025); assay: Antagonist activity at human Gi/G0-coupled CXCR2 assessed as inhibition of CXCL8-induced beta arrestin2 recruitment at 500 nM preincubated for 30 mins followed by CXCL8 stimulation and measured after 90 to 180 mins by pathhunter assay
[9] = target: Atypical chemokine receptor 3 (Homo sapiens) (UniProt P25106); assay: Antagonist activity at human CXCR7 assessed as inhibition of CXCL12-induced beta arrestin2 recruitment at 500 nM preincubated for 30 mins followed by CXCL12 stimulation and measured after 90 to 180 mins by pathhunter assay
[10] = target: T1, C-C chemokine receptor type 4 (Homo sapiens, UniProt P51679); assay: Antagonist activity at human CCR4 expressed in rat chem-5 cells assessed as inhibition of CCL22-induced calcium flux measured at 2.5 secs time interval for 45 secs by calcium 6 dye-based FLIPR assay; assay type: functional, cell-based
T1 sequence (P51679 whole entry): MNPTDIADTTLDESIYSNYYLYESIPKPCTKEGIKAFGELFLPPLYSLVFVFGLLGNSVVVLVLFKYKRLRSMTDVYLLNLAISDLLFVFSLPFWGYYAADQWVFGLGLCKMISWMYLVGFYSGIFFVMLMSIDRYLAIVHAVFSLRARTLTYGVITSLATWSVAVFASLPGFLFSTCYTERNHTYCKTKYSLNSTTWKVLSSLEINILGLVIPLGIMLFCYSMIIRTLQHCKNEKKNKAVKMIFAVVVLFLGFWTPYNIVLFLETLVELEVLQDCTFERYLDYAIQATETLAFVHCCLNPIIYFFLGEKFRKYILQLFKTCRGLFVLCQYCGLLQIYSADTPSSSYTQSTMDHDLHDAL
Outline: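 Primary calcium flux assay for CCR4 antagonism, run in the absence of serum.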

[11] = Metabolic stability in rat hepatocytes assessed as parent compound remaining at 1 uM after 60 mins by LC-MS/MS analysis; assay type: ADME, cell-based, Hepatocyte; conditions: read-out: Stability
Outline: (§1)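 Hepatocytes (human or rat). Compound incubated for 60 min; value is % parent remaining.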

[12] = Oral bioavailability in cynomolgus monkey at 2 mg/kg; assay type: ADME, organism-based, Macaca fascicularis; conditions: in vivo
[13] = Half life in dog at 0.5 mg/kg, iv; assay type: ADME, organism-based, Canis lupus familiaris; conditions: in vivo
[14] = target: Cytochrome P450 1A2 (Homo sapiens, UniProt P05177); assay: Inhibition of CYP1A2 in human liver microsomes using phenacetin as substrate incubated for 20 mins in presence of NADPH by LC-MS/MS analysis; assay type: ADME
[15] = Half life in mouse at 0.5 mg/kg, iv; assay type: ADME, organism-based; conditions: in vivo
[16] = system: Panc02; assay: Antitumor activity against mouse Panc02 cells allografted in C57BL/6 mouse assessed as reduction in tumor growth at 50 mg/kg, po qd for 38 days in presence of anti-CTLA-4; assay type: functional, organism-based
Outline: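 Pan02-OVA syngeneic tumor model. Compound given 50 mg/kg PO QD on a therapeutic schedule, alone or combined with anti-CTLA-4 antibody; tumor growth tracked. Groups compared by two-tailed t-test.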

[17] = target: C-X-C chemokine receptor type 3 (Homo sapiens) (UniProt P49682); assay: Antagonist activity at human Gi/G0-coupled CXCR3 assessed as inhibition of CXCL11-induced beta arrestin2 recruitment at 500 nM preincubated for 30 mins followed by CXCL11 stimulation and measured after 90 to 180 mins by pathhunter assay
[18] = target: C-C chemokine receptor type 9 (Homo sapiens) (UniProt P51686); assay: Antagonist activity at human Gi/G0-coupled CCR9 receptor expressed in CHOK1 cells assessed as inhibition of CCL25-induced beta arrestin2 recruitment at 500 nM preincubated for 30 mins followed by CCL25 stimulation and measured after 90 to 180 mins by pathhunter assay; assay type: cell-based; conditions: CHO-K1
[19] = target: C-C chemokine receptor type 2 (Homo sapiens) (UniProt P41597); assay: Antagonist activity at human Gi/G0-coupled […]-induced beta arrestin2 recruitment at 500 nM preincubated for 30 mins […] and measured after 90 to 180 mins by pathhunter assay
[20] = system: CT26; assay: Antitumor activity against mouse CT26 cells allografted in Balb/c mouse assessed as reduction in tumour volume at 50 mg/kg, po qd for 28 days starting from 3 days post inoculation measured twice weekly in presence of checkpoint inhibitor anti-PD-L1; assay type: functional, organism-based
[21] = system: Cytochrome P450; assay: Induction of CYP450 (unknown origin); assay type: ADME, protein assay; conditions: human
[22] = Metabolic stability in human hepatocytes assessed as parent compound remaining at 1 uM after 60 mins by LC-MS/MS analysis; assay type: ADME, cell-based, Hepatocyte; conditions: read-out: Stability; outline: as §1
[23] = Clearance in mouse at 0.5 mg/kg, iv; assay type: ADME, organism-based; conditions: in vivo
[24] = Clearance in rat at 0.5 mg/kg, iv; assay type: ADME, organism-based; conditions: in vivo
Outline: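 Rat in vivo PK. Single IV dose of 0.5 mg/kg; clearance in mL/min/kg.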

[25] = system: CT26; assay: Antitumor activity against mouse CT26 cells allografted in Balb/c mouse assessed as reduction in tumor volume at 50 mg/kg, po qd for 28 days starting from 3 days post inoculation measured twice weekly; assay type: functional, organism-based
[26] = target: C-X-C chemokine receptor type 5 (Homo sapiens) (UniProt P32302); assay: Antagonist activity at human Gi/G0-coupled CXCR5 assessed as inhibition of CXCL13-induced beta arrestin2 recruitment at 500 nM preincubated for 30 mins followed by CXCL13 stimulation and measured after 90 to 180 mins by pathhunter assay
[27] = target: C-X-C chemokine receptor type 4 (Homo sapiens) (UniProt P61073); assay: Antagonist activity at human Gi/G0-coupled CXCR4 assessed as inhibition of CXCL12-induced beta arrestin2 recruitment at 500 nM preincubated for 30 mins followed by CXCL12 stimulation and measured after 90 to 180 mins by pathhunter assay
C-X-C chemokine receptor type 4 (Homo sapiens), sequence (P61073 whole entry): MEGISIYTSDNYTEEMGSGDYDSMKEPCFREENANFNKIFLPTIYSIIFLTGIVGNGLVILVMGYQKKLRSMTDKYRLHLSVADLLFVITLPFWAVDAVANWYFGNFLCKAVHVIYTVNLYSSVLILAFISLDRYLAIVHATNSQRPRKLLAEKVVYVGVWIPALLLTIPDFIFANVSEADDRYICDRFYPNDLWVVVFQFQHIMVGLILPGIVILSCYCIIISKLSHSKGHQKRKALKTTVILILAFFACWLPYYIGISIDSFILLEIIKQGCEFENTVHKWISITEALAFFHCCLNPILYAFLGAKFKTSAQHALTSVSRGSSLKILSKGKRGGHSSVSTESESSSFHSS

C-C chemokine receptor type 6 (Homo sapiens), sequence (P51684 whole entry): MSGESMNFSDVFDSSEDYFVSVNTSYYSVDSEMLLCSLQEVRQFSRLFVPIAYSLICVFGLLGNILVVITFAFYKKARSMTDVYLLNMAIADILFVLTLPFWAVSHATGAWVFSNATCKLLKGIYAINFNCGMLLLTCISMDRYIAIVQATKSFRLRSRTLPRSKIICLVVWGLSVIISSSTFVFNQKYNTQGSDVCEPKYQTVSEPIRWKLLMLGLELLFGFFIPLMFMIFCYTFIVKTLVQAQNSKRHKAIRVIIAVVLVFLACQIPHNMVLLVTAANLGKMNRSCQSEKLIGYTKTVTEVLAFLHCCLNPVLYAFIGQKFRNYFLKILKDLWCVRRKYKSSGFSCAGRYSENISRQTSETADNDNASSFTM
Atypical chemokine receptor 3 (Homo sapiens), sequence (P25106 whole entry): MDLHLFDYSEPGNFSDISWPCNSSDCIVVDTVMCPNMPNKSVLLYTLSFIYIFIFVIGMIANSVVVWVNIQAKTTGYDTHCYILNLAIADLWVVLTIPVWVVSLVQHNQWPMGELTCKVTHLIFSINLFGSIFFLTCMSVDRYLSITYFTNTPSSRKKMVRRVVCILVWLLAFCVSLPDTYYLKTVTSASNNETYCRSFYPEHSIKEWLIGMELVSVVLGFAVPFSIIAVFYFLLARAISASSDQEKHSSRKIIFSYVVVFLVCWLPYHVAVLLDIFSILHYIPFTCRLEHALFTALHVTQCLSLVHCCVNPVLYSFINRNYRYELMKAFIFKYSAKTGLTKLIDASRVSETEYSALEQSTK
Cytochrome P450 2C9, sequence (P11712 whole entry): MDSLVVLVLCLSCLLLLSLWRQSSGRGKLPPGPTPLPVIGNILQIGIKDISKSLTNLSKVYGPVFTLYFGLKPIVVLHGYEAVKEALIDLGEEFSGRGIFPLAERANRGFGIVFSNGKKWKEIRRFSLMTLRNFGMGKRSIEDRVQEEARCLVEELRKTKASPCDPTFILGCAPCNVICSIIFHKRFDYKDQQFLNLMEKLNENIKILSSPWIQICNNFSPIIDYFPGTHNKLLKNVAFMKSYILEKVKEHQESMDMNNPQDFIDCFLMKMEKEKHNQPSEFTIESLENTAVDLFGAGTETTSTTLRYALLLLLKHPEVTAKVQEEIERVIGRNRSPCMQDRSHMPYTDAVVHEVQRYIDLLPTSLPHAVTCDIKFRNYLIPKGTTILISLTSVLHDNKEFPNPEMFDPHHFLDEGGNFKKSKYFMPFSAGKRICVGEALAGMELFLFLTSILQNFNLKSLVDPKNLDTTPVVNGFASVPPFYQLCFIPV
C-X-C chemokine receptor type 2 (Homo sapiens), sequence (P25025 whole entry): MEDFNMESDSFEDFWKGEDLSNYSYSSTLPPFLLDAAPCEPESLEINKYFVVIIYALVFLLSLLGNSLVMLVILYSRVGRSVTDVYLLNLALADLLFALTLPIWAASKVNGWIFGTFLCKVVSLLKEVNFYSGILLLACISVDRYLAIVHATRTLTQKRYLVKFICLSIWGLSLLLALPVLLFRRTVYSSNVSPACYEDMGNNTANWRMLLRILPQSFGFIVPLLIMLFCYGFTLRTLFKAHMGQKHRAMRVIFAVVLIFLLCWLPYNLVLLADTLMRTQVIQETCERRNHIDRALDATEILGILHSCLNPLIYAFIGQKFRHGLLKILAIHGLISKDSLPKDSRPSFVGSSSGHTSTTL
C-C chemokine receptor type 9 (Homo sapiens), sequence (P51686 whole entry): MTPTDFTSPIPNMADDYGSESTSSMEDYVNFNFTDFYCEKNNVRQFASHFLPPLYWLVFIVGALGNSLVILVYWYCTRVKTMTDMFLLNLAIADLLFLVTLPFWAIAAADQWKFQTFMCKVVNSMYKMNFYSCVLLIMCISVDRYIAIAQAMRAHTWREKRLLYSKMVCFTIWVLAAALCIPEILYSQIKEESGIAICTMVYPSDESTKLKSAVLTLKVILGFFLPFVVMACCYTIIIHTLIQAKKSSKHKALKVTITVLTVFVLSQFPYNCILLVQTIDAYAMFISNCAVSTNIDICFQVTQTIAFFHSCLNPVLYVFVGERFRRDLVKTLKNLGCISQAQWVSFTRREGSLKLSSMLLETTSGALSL
Chemerin-like receptor 1 (Homo sapiens), sequence (Q99788 whole entry): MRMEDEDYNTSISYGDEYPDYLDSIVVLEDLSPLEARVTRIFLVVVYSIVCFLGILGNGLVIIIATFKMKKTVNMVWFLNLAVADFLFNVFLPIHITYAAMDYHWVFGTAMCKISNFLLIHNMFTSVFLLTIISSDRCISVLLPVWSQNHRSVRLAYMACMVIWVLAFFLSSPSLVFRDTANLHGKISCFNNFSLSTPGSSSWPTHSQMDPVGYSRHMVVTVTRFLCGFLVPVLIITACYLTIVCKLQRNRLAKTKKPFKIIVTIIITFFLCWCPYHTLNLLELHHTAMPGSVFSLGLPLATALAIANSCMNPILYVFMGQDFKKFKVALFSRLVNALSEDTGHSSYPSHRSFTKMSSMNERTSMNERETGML
Cytochrome P450 1A2, sequence (P05177 whole entry): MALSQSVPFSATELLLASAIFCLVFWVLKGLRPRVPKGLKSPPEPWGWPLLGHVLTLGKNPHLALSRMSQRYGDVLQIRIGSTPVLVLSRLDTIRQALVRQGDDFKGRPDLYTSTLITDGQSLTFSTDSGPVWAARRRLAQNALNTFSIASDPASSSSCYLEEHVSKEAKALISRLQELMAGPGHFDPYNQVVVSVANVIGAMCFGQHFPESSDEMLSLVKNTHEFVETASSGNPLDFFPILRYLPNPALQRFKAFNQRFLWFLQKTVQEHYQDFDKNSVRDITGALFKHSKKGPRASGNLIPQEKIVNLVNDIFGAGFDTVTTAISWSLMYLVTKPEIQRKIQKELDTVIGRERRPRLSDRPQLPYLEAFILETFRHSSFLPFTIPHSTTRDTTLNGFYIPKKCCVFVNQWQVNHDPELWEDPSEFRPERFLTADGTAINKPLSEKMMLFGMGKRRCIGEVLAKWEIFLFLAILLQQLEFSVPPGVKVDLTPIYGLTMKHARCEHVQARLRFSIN
C-C chemokine receptor type 2 (Homo sapiens), sequence (P41597 whole entry, looked up): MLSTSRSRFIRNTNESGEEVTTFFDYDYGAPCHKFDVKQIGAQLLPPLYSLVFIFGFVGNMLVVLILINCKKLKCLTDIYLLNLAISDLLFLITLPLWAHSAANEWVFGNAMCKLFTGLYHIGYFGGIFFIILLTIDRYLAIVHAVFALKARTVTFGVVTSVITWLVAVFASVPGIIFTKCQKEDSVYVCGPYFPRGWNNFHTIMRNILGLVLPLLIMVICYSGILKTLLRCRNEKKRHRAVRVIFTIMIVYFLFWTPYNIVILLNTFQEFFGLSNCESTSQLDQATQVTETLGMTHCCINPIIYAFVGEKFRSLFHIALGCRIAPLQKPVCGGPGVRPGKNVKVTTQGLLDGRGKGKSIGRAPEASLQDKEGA
C-X-C chemokine receptor type 6 (Homo sapiens), sequence (O00574 whole entry, looked up): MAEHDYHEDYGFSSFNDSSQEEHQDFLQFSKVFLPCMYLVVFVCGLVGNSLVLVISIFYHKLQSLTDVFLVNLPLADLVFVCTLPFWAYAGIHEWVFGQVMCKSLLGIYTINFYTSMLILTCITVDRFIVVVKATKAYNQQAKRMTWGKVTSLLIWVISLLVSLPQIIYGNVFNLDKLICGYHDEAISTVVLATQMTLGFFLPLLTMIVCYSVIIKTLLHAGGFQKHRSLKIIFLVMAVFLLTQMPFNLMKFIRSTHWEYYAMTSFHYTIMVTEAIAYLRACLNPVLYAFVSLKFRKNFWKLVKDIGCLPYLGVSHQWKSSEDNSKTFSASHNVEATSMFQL
C-X-C chemokine receptor type 3 (Homo sapiens), sequence (P49682 whole entry): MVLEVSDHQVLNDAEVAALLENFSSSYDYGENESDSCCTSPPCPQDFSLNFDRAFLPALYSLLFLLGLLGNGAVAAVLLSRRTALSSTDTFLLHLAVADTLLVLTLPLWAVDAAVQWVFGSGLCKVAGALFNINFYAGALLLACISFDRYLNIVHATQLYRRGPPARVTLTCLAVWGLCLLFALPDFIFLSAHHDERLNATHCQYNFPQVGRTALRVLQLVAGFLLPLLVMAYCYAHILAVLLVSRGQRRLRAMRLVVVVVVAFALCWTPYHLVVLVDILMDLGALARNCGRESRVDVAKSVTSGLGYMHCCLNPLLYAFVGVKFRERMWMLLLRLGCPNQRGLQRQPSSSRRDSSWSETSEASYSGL
C-X-C chemokine receptor type 5 (Homo sapiens), sequence (P32302 whole entry): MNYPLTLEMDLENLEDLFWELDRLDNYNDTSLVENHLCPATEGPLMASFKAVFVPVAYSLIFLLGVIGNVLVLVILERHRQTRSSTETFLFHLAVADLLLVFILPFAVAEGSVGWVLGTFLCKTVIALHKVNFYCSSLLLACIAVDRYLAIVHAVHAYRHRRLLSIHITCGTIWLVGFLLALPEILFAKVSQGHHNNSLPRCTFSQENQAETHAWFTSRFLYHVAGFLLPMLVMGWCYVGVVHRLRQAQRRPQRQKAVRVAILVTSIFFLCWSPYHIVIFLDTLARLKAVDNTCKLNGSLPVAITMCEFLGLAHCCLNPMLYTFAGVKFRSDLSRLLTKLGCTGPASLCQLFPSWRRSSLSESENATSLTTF

C[C@H](c1ccc(Cl)cc1Cl)n1nc(C#N)c2ncc(N3CC([C@H]4CCCN(CCO)C4)C3)nc21
IC50 [1]: > 40 µM | bioavailability [2]: 44% | Activity [3]: inactive | bioavailability [4]: 49% | clearance [5]: 7.3 mL/min/kg | Activity [6]: inactive | Activity [7]: inactive | Activity [8]: inactive | Activity [9]: inactive | IC50 [10]: 0.022 µM | remaining at 1 h, 1 µM [11]: 73% | bioavailability [12]: 41% | half-life [13]: 12.7 h | IC50 [14]: > 40 µM | half-life [15]: 6.9 h | Activity [16]: Active | Activity [17]: inactive | Activity [18]: inactive | Activity [19]: inactive | Activity [20]: Active | Activity [21]: Not Active | remaining at 1 h, 1 µM [22]: 91% | clearance [23]: 10.2 mL/min/kg | clearance [24]: 47.6 mL/min/kg | Activity [25]: Active | Activity [26]: inactive | Activity [27]: inactive
